How the values were obtained:
SK-OV-3 = experiment: Cytotoxicity against human SKOV3 cells assessed as cell growth inhibition after 24 hrs by MTT assay; format: functional, cell-based; conditions: SK-OV-3, 24 h
Summary of the method: (§1)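 Cell lines grown to log phase in RPMI-1640 with 10% FBS, penicillin and streptomycin. About 10^5 cells/mL were plated and pre-incubated 24 h at 37 °C in 5% CO2. Compounds were given in DMSO, final ≤2% (v/v). MTT read-out was OD at 490 nm. Triplicate wells per concentration, each assay run ≥3 times. IC50 is 50% OD reduction versus untreated cells, calculated by the Logit method. Cisplatin was the reference.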

[1] = Cytotoxicity against human BGC cells assessed as cell growth inhibition after 24 hrs by MTT assay; format: functional, cell-based; summary of the method: as §1
[2] = system: Lewis lung carcinoma cell line; experiment: Cytotoxicity against mouse LLC cells assessed as cell growth inhibition after 24 hrs by MTT assay; format: functional, cell-based; summary of the method: as §1
A-375 = experiment: Cytotoxicity against human A375 cells assessed as cell growth inhibition after 24 hrs by MTT assay; format: functional, cell-based; conditions: A-375, 24 h; summary of the method: as §1
HepG2 = experiment: Cytotoxicity against human HepG2 cells assessed as cell growth inhibition after 24 hrs by MTT assay; format: functional, cell-based; conditions: HepG2, 24 h; summary of the method: as §1
MCF7 = experiment: Cytotoxicity against human MCF7 cells assessed as cell growth inhibition after 24 hrs by MTT assay; format: functional, cell-based; conditions: MCF7, 24 h; summary of the method: as §1
ECa-109 cell line = experiment: Cytotoxicity against human ECA109 cells assessed as cell growth inhibition after 24 hrs by MTT assay; format: functional, cell-based; conditions: ECa-109, 24 h; summary of the method: as §1
HT-29 = experiment: Cytotoxicity against human HT-29 cells assessed as cell growth inhibition after 24 hrs by MTT assay; format: functional, cell-based; conditions: HT-29, 24 h; summary of the method: as §1
769-P = experiment: Cytotoxicity against human 769-P cells assessed as cell growth inhibition after 24 hrs by MTT assay; format: functional, cell-based; summary of the method: as §1
Sarcoma-180 [3] = experiment: Antitumor activity against mouse Sarcoma 180 cells implanted in mouse assessed as tumor growth inhibition at 30 mg/kg, ip administered once per day for 7 consecutive days starting from 24 hrs post tumor inoculation and measured on day 21 post tumor inoculation relative to control; format: functional; conditions: Sarcoma-180, ip, read-out: TGI
Summary of the method: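 Tumour cells passaged in mice for 7 days, then 2 × 10^6 viable cells given s.c. into the armpit of female mice, 10 per group. […] CTX at 30 mg kg-1 as reference, vehicle as negative control. Body weight recorded every 3 days. Tumours excised and weighed on day 21. Inhibition = (C − T)/C × 100, using mean tumour weights.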

Mus musculus [4] = experiment: Cardiotoxicity in Kunming mouse at 5 to 500 mg/kg, ip after 14 days by macroscopic method; format: toxicity, organism-based; conditions: in vivo, 336 h
[5] = Acute toxicity in ip dosed Kunming mouse observed continuously for first 2 hrs, intermittently for next 24 hrs and occasionally thereafter for 14 days; format: organism-based; conditions: in vivo
Summary of the method: (§2)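 SPF KM mice, 6-8 weeks, 19-22 g, fasted overnight with water available. Single i.p. dose, 5.0 to 500 mg kg-1 in 0.5% CMC-Na, 10 mice per group (5 male, 5 female). Observed for behaviour, neurotoxic signs and deaths, then killed on day 14 and heart, liver and kidneys inspected macroscopically. LD50 derived graphically.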

Mus musculus [6] = experiment: Neurotoxicity in Kunming mouse assessed as twitch at 5 to 500 mg/kg, ip observed continuously for first 2 hrs, intermittently for next 24 hrs and occasionally thereafter for 14 days; format: toxicity, organism-based; conditions: in vivo; summary of the method: as §2
Mus musculus [7] = experiment: Acute toxicity in ip dosed Kunming mouse assessed as death at higher dose up to 4 to 8 hrs; format: organism-based; conditions: in vivo; summary of the method: as §2
Mus musculus [8] = experiment: Nephrotoxicity in Kunming mouse at 5 to 500 mg/kg, ip after 14 days by macroscopic method; format: toxicity, organism-based; conditions: in vivo, 336 h
Mus musculus [9] = experiment: Neurotoxicity in Kunming mouse assessed as tremble at 5 to 500 mg/kg, ip observed continuously for first 2 hrs, intermittently for next 24 hrs and occasionally thereafter for 14 days; format: toxicity, organism-based; conditions: in vivo; summary of the method: as §2
Mus musculus [10] = experiment: Neurotoxicity in Kunming mouse assessed as supination at 5 to 500 mg/kg, ip observed continuously for first 2 hrs, intermittently for next 24 hrs and occasionally thereafter for 14 days; format: toxicity, organism-based; conditions: in vivo; summary of the method: as §2
Mus musculus [11] = experiment: Neurotoxicity in Kunming mouse assessed as jumping behavior at 5 to 500 mg/kg, ip observed continuously for first 2 hrs, intermittently for next 24 hrs and occasionally thereafter for 14 days; format: toxicity, organism-based; conditions: in vivo; summary of the method: as §2
Mus musculus [12] = experiment: Hepatotoxicity in Kunming mouse at 5 to 500 mg/kg, ip after 14 days by macroscopic method; format: toxicity, organism-based; conditions: in vivo, 336 h
Sarcoma-180 [13] = experiment: Antitumor activity against mouse Sarcoma 180 cells implanted in mouse assessed as tumor growth inhibition at 10 mg/kg, ip administered once per day for 7 consecutive days starting from 24 hrs post tumor inoculation and measured on day 21 post tumor inoculation relative to control; format: functional; conditions: Sarcoma-180, ip, read-out: TGI
Summary of the method: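 Tumor cells were harvested from 7-day donor tumors, and 2×10^6 viable cells/mouse were injected s.c. in the armpit. Groups of 10 female mice received i.p. compound daily for 7 days, starting 24 h after inoculation. Controls were vehicle (negative) and CTX 30 mg/kg (positive). Body weight was recorded every 3 days. On day 21 tumors were excised and weighed, and inhibition was calculated as (C−T)/C×100 from mean tumor weights.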

[14] = system: Lewis lung carcinoma cell line; experiment: animal or person; conditions: Mus musculus, ip, read-out: TGI

Structure (SMILES) | IC50 (SK-OV-3) [µM] | IC50 [1] [µM] | IC50 [2] [µM] | IC50 (A-375) [µM] | IC50 (HepG2) [µM] | IC50 (MCF7) [µM] | IC50 (ECa-109 cell line) [µM] | IC50 (HT-29) [µM] | IC50 (769-P) [µM] | other results
CCCCn1c2cc(OCCCCCn3c4ccccc4c4ccnc(C)c43)ccc2c2ccnc(C)c21 | 14.3 | > 100 | 12.4 | 50.8 | > 100 | > 100 | > 100 | 10.1 | 11.6 | –
Cc1nccc2c3ccc(OCCCCn4c5ccccc5c5ccnc(-c6cccnc6)c54)cc3n(CCCc3ccccc3)c12 | 22.9 | 4.2 | 9.4 | 18.9 | 10.7 | 29.8 | 12.9 | 11.2 | 7.2 | –
Cc1nccc2c3ccccc3n(CCCCOc3ccc4c5ccnc(C)c5n(CCCc5ccccc5)c4c3)c12.Cl | 13.1 | 7.4 | 4.4 | 8.4 | 9.1 | 4 | 9.9 | 14.1 | 9.9 | inhibition in vivo at 30 mg/kg (Sarcoma-180 [3]): 36.7%; Activity (Mus musculus [4]): Non-Toxic; LD50 at 14 days [5]: 150 mg/kg; Activity (Mus musculus [6]): Non-Toxic; Activity (Mus musculus [7]): Toxic; Activity (Mus musculus [8]): Non-Toxic; Activity (Mus musculus [9]): Non-Toxic; Activity (Mus musculus [10]): Non-Toxic; Activity (Mus musculus [11]): Non-Toxic; Activity (Mus musculus [12]): Non-Toxic
CCn1c2cc(OCCCCn3c4ccccc4c4ccncc43)ccc2c2ccnc(C)c21 | 19.8 | 41.5 | 16.5 | 30.7 | > 100 | 19.4 | 37 | 37 | 27.4 | –
Cc1nccc2c3ccc(OCCCCCCn4c5ccccc5c5ccncc54)cc3n(CCCc3ccccc3)c12 | 76.4 | 11.2 | 28.2 | 37.1 | 12.1 | 8.5 | 12.6 | 16.2 | 13.1 | –
Cc1nccc2c3ccc(OCCCCn4c5ccccc5c5ccncc54)cc3n(CCCc3ccccc3)c12.Cl | 13.8 | 8.5 | 9.6 | 33.4 | 9.7 | 4.5 | 9.5 | 15.9 | 10.7 | inhibition in vivo at 10 mg/kg (Sarcoma-180 [13]): 33.5%; Activity (Mus musculus [4]): Non-Toxic; LD50 at 14 days [5]: 50 mg/kg; Activity (Mus musculus [6]): Non-Toxic; Activity (Mus musculus [7]): Toxic; Activity (Mus musculus [8]): Non-Toxic; Activity (Mus musculus [9]): Non-Toxic; Activity (Mus musculus [10]): Non-Toxic; Activity (Mus musculus [11]): Non-Toxic; Activity (Mus musculus [12]): Non-Toxic
CCCCn1c2cc(OCCCCCCn3c4ccccc4c4ccncc43)ccc2c2ccnc(C)c21 | > 100 | > 100 | 46.1 | 78.3 | 51.7 | > 100 | > 100 | > 100 | > 100 | –
CCCCn1c2cc(OCCCCCn3c4ccccc4c4ccncc43)ccc2c2ccnc(C)c21 | 65.1 | > 100 | > 100 | > 100 | 65.1 | 16.7 | > 100 | 32.6 | 31.1 | –
O=P1(N(CCCl)CCCl)NCCCO1 (stereo not drawn) [CYCLOPHOSPHAMIDE ANHYDROUS] | – | – | – | – | – | – | – | – | – | inhibition in vivo at 30 mg/kg (Sarcoma-180 [3]): 82.5%; inhibition in vivo at 30 mg/kg [14]: 80.7%
CCCCn1c2cc(OCCCCn3c4ccccc4c4ccncc43)ccc2c2ccnc(C)c21 | 17.3 | 41.5 | 38 | 72.4 | 29.5 | 28.8 | 21.8 | 21.8 | 22.9 | –
